{"source": "ChEMBL document CHEMBL4130343", "about": "“Design, synthesis, and evaluation of benzofuran derivatives as novel anti-pancreatic carcinoma agents via interfering the hypoxia environment by targeting HIF-1α pathway” (Eur J Med Chem, 2017)", "key": {"[1]": {"test": "Half life in rat at 10 mg/kg, iv after 0.083 to 24 hrs by LC-MS/MS method", "assay_type": "ADME, organism-based", "conditions": "in vivo"}, "[2]": {"test": "AUC (0 to t) in rat at 10 mg/kg, ip after 0.083 to 24 hrs by LC-MS/MS method", "assay_type": "ADME, organism-based", "design": "dose 10 mg/kg, time 0.083-24 hr, route intraperitoneal", "conditions": "in vivo"}, "[3]": {"test": "Cmax in rat at 10 mg/kg, iv after 0.083 to 24 hrs by LC-MS/MS method", "assay_type": "ADME, organism-based", "design": "dose 10 mg/kg, route intravenous", "conditions": "in vivo"}, "[4]": {"tested_on": "PANC-1", "test": "Induction of apoptosis in human PANC1 cells assessed as early apoptotic cells at 0.1 uM after 24 hrs by annexin V/propidium iodide staining-based flow cytometric method (reference value: 7.25%)", "assay_type": "functional"}, "[5]": {"tested_on": "Mus musculus", "test": "Downregulation of VEGF expression in human PANC1 cells xenografted in nude mouse at 15 to 60 mg/kg, ip administered every 2 days for 21 days by immunohistochemical method", "assay_type": "functional, organism-based", "procedure,_shortened": "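Tumors came from the PANC-1 nude-mouse xenografts dosed at 15, 30 or 60 mg/kg i.p. every two days for 21 days. Tumor sections were stained immunohistochemically with antibodies against CD31, HIF-1α and VEGF.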"}, "[6]": {"tested_on": "PANC-1", "test": "Antitumor activity against human PANC1 cells xenografted in nude mouse assessed as inhibition of tumor weight at 15 mg/kg, ip administered every 2 days for 21 days relative to vehicle-treated control", "assay_type": "functional", "conditions": "PANC-1, ip", "procedure,_shortened": "(§1)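 Female nude mice received 1×10^7 PANC-1 cells subcutaneously in the right flank. After 4 weeks, mice bearing tumors averaging 100 mm³ were randomized into five groups. Dosing was 15, 30 or 60 mg/kg i.p. every two days for 21 days. Tumor volume = width² × length/2; tumors were weighed at sacrifice, and body weight was monitored.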"}, "[7]": {"test": "Cmax in rat at 10 mg/kg, ip after 0.083 to 24 hrs by LC-MS/MS method", "assay_type": "ADME, organism-based", "design": "dose 10 mg/kg, route intraperitoneal", "conditions": "in vivo"}, "[8]": {"test": "Half life in rat at 10 mg/kg, ip after 0.083 to 24 hrs by LC-MS/MS method", "assay_type": "ADME, organism-based", "conditions": "in vivo"}, "[9]": {"test": "Plasma concentration in rat at 10 mg/kg, ip after 36 hrs by LC-MS/MS method", "assay_type": "ADME, organism-based", "procedure,_shortened": "(§2)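 Rats, n = 6 per group, each given a single 10 mg/kg dose. Blood was collected into heparinized tubes and centrifuged at 4 °C and 8000 rpm for 5 min. Plasma was analysed by LC–MS/MS.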"}, "[10]": {"tested_on": "PANC-1", "test": "Induction of apoptosis in human PANC1 cells assessed as viable cells at 0.1 uM after 24 hrs by annexin V/propidium iodide staining-based flow cytometric method (reference value: 89.5%)", "assay_type": "functional", "conditions": "PANC-1, 24 h, read-out: Activity"}, "[11]": {"test": "Plasma concentration in rat at 10 mg/kg, iv after 36 hrs by LC-MS/MS method", "assay_type": "ADME, organism-based", "procedure,_shortened": "as §2"}, "[12]": {"tested_on": "PANC-1", "test": "Antitumor activity against human PANC1 cells xenografted in nude mouse assessed as decrease in tumor volume at 15 to 60 mg/kg, ip administered every 2 days for 21 days", "assay_type": "functional, organism-based", "procedure,_shortened": "as §1"}, "[13]": {"test": "AUC (0 to t) in rat at 10 mg/kg, iv after 0.083 to 24 hrs by LC-MS/MS method", "assay_type": "ADME, organism-based", "design": "time upper 24 hr, time lower 0.083 hr, dose 10 mg/kg, route intravenous", "conditions": "in vivo"}, "[14]": {"tested_on": "HCT-116", "test": "Antiproliferative activity against human HCT116 cells after 48 hrs by MTT assay", "assay_type": "functional, cell-based", "conditions": "HCT-116, 48 h", "procedure,_shortened": "(§3)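 Cells were seeded at 5×10^5 cells/mL overnight and exposed to graded compound concentrations for 48 h. MTT (5 mg/mL stock) was added for 4 h at 37 °C, and formazan was dissolved in DMSO. Absorbance was read at 570 nm. IC₅₀ was fitted from the curves; values are mean ± SD, n = 3.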"}, "[15]": {"tested_on": "PANC-1", "test": "Induction of apoptosis in human PANC1 cells after 24 hrs by annexin V/propidium iodide staining-based flow cytometric method", "assay_type": "functional, cell-based"}, "[16]": {"tested_on": "PANC-1", "test": "Induction of apoptosis in human PANC1 cells assessed as early apoptotic cells at 2 uM after 24 hrs by annexin V/propidium iodide staining-based flow cytometric method (reference value: 7.25%)", "assay_type": "functional"}, "[17]": {"tested_on": "BXPC-3", "test": "Antiproliferative activity against human BxPC3 cells after 48 hrs by MTT assay", "assay_type": "functional, cell-based", "conditions": "BXPC-3, 48 h", "procedure,_shortened": "as §3"}, "[18]": {"test": "Intrinsic aqueous solubility of the compound", "assay_type": "physicochemical", "conditions": "read-out: Intrinsic_solubility", "procedure,_shortened": "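Intrinsic aqueous solubility and log D at pH 7.4 were measured on a pION Gemini Profiler.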"}, "[19]": {"tested_on": "PANC-1", "test": "Induction of apoptosis in human PANC1 cells assessed as late apoptotic cells at 0.1 uM after 24 hrs by annexin V/propidium iodide staining-based flow cytometric method (reference value: 2.65%)", "assay_type": "functional"}, "[20]": {"tested_on": "PANC-1", "test": "Induction of apoptosis in human PANC1 assessed as increase in cleaved PARP levels at 0.1 to 1 uM after 24 hrs by Western blot method", "assay_type": "functional, cell-based", "procedure,_shortened": "(§4)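 PANC-1 cells were treated with graded compound concentrations for 24 h, then lysed. Proteins were separated by SDS-PAGE and blotted to PVDF. Blots were probed for PARP, cleaved PARP, caspase-3, cleaved caspase-3, caspase-9 and cleaved caspase-9, with GAPDH as loading control, and read by infrared imaging. Bands were quantified by densitometry as ratios normalized to GAPDH.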"}, "[21]": {"tested_on": "MDA-MB-231", "test": "Antiproliferative activity against human MDA-MB-231 cells after 48 hrs by MTT assay", "assay_type": "functional, cell-based", "conditions": "MDA-MB-231, 48 h", "procedure,_shortened": "as §3"}, "[22]": {"tested_on": "PANC-1", "test": "Antitumor activity against human PANC1 cells xenografted in nude mouse assessed as inhibition of tumor weight at 30 mg/kg, ip administered every 2 days for 21 days relative to vehicle-treated control", "assay_type": "functional", "conditions": "PANC-1, ip", "procedure,_shortened": "as §1"}, "[23]": {"tested_on": "PANC-1", "test": "Induction of apoptosis in human PANC1 assessed as decrease in caspase-3 levels at 0.1 to 1 uM after 24 hrs by Western blot method", "assay_type": "functional, cell-based", "procedure,_shortened": "as §4"}, "[24]": {"tested_on": "PANC-1", "test": "Induction of apoptosis in human PANC1 assessed as decrease in caspase-9 levels at 0.1 to 1 uM after 24 hrs by Western blot method", "assay_type": "functional, cell-based", "procedure,_shortened": "as §4"}, "[25]": {"tested_on": "PANC-1", "test": "Induction of apoptosis in human PANC1 cells assessed as viable cells at 2 uM after 24 hrs by annexin V/propidium iodide staining-based flow cytometric method (reference value: 89.5%)", "assay_type": "functional", "conditions": "PANC-1, 24 h, read-out: Activity"}, "[26]": {"tested_on": "PANC-1", "test": "Induction of apoptosis in human PANC1 cells assessed as dead cells at 0.1 uM after 24 hrs by annexin V/propidium iodide staining-based flow cytometric method (reference value: 0.60%)", "assay_type": "functional"}, "[27]": {"tested_on": "HCT-116", "test": "Antiproliferative activity against p53-deficient human HCT116 cells after 48 hrs by MTT assay", "assay_type": "functional, cell-based", "conditions": "HCT-116, 48 h", "procedure,_shortened": "as §3"}, "[28]": {"tested_on": "A549", "test": "Antiproliferative activity against human A549 cells after 48 hrs by MTT assay", "assay_type": "functional, cell-based", "conditions": "A549, 48 h", "procedure,_shortened": "as §3"}, "[29]": {"target": "Hypoxia-inducible factor 1-alpha (Homo sapiens) (UniProt Q16665)", "sequence (Q16665 whole entry, looked up)": "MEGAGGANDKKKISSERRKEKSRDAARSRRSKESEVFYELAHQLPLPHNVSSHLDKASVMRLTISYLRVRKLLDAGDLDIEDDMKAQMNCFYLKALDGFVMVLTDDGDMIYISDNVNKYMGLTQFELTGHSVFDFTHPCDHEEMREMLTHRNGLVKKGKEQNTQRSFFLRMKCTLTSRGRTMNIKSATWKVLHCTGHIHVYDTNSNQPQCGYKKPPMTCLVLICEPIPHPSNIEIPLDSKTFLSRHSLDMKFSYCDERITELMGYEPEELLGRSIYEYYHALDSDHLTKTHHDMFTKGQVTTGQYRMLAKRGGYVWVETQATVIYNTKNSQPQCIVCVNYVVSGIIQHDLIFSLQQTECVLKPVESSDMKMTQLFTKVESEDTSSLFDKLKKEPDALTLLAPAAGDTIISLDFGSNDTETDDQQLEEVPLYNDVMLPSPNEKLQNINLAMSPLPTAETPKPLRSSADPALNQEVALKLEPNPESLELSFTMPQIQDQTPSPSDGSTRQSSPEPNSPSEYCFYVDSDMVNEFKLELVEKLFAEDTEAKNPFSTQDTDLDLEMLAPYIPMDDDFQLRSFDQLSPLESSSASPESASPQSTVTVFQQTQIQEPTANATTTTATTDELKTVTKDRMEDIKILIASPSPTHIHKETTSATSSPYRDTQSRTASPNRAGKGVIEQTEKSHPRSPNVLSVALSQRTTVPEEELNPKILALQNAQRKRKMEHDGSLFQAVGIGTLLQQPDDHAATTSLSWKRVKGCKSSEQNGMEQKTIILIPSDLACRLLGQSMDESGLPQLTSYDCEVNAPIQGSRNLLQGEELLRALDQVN", "test": "Inhibition of HIF-1alpha (unknown origin) expressed in HEK293 cells under hypoxia condition after 24 hrs by luciferase reporter gene assay", "assay_type": "cell-based", "procedure,_shortened": "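HEK293 cells were co-transfected with HRE-luciferase and pRL-SV40 plasmids for 6 h. Cells were then treated with compound under hypoxia (1% O₂, 94% N₂, 5% CO₂, 37 °C) for 24 h. Activity was read by dual-luciferase assay on a luminometer.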"}}, "note": "The source made the active and inactive calls. No cut-off for these calls is given here."}
{"smiles": "Cc1c(C(=O)NC2CCN(C)CC2)oc2ccc(N(Cc3ccc(Br)cc3)S(=O)(=O)c3ccc(Br)cc3)cc12", "values": [{"measurement": "half-life", "setting": "[1]", "value": 7.68, "unit": "h"}, {"measurement": "AUC(0-t)", "setting": "[2]", "value": 6220, "unit": "ng·h/mL"}, {"measurement": "Cmax", "setting": "[3]", "value": 3100, "unit": "ng/mL"}, {"measurement": "Activity", "setting": "[4]", "value": 4.45, "unit": "%"}, {"measurement": "Activity", "setting": "[5]", "value": "Active"}, {"measurement": "inhibition in vivo at 15 mg/kg", "setting": "[6]", "value": 39, "unit": "%"}, {"measurement": "Cmax", "setting": "[7]", "value": 549, "unit": "ng/mL"}, {"measurement": "half-life", "setting": "[8]", "value": 7.09, "unit": "h"}, {"measurement": "concentration at 36 h", "setting": "[9]", "value": "> 10", "unit": "ng/mL"}, {"measurement": "viability at 0.1 µM", "setting": "[10]", "value": 85.5, "unit": "%"}, {"measurement": "concentration at 36 h", "setting": "[11]", "value": "> 10", "unit": "ng/mL"}, {"measurement": "Activity", "setting": "[12]", "value": "Active"}, {"measurement": "AUC(0-t)", "setting": "[13]", "value": 7220, "unit": "ng·h/mL"}, {"measurement": "IC50", "setting": "[14]", "value": 1810, "unit": "nM"}, {"measurement": "Activity", "setting": "[15]", "value": "Dose-dependent effect"}, {"measurement": "Activity", "setting": "[16]", "value": 3.7, "unit": "%"}, {"measurement": "IC50", "setting": "[17]", "value": 650, "unit": "nM"}, {"measurement": "solubility", "setting": "[18]", "value": 30.2, "unit": "µg/mL"}, {"measurement": "Activity", "setting": "[19]", "value": 9.3, "unit": "%"}, {"measurement": "Activity", "setting": "[20]", "value": "Active"}, {"measurement": "IC50", "setting": "[21]", "value": 1900, "unit": "nM"}, {"measurement": "inhibition in vivo at 30 mg/kg", "setting": "[22]", "value": 66.4, "unit": "%"}, {"measurement": "Activity", "setting": "[23]", "value": "Active"}, {"measurement": "Activity", "setting": "[24]", "value": "Active"}, {"measurement": "viability at 2 µM", "setting": "[25]", "value": 44.7, "unit": "%"}, {"measurement": "Activity", "setting": "[26]", "value": 0.8, "unit": "%"}, {"measurement": "IC50", "setting": "[27]", "value": 1610, "unit": "nM"}, {"measurement": "IC50", "setting": "[28]", "value": 2680, "unit": "nM"}, {"measurement": "inhibition", "setting": "[29]", "value": "Dose-dependent effect"}]}
